Active and inactive are the calls of the source. The calls are words filed in the database; no cut-off is given here.
What was measured:
[1] = Antitumor activity against mouse early Lewis lung carcinoma allografted in BDF1 mouse assessed as increase in host life span at 57 mg/kg, ip administered as single dose on 1 or 2 days post-tumor implantation; assay type: functional; conditions: route intraperitoneal
Method in brief: (§1)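 BDF1 mice (C57Blk/6 × DBA/2) implanted sc by trocar with ~40 mg Lewis lung tumor fragments from bacteriologically sterile donor tumors. Single ip dose on day 1 or 2, as a solution or suspension in water (CMC or gum acacia) or saline (HPC or Tween 80). Read-out is […]. Same-dose toxicity controls were run in nontumor-bearing mice.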

[2] = Antitumor activity against mouse early Lewis lung carcinoma allografted in BDF1 mouse assessed as increase in host life span at 38 mg/kg, ip administered as single dose on 1 or 2 days post-tumor implantation; assay type: functional; conditions: route intraperitoneal; method in brief: as §1
[3] = Antitumor activity against mouse early Lewis lung carcinoma allografted in BDF1 mouse assessed as time delay in tumor growth at 57 mg/kg, ip administered as single dose on 1 or 2 days post-tumor implantation; assay type: functional; conditions: route intraperitoneal
Method in brief: (§2)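 BDF1 mice (C57Blk/6 × DBA/2) implanted sc by trocar with ~40 mg Lewis lung tumor fragments from bacteriologically sterile donors. A single ip dose was given on day 1 or 2, as a solution or suspension in water or saline with suspending agent, at ≤0.5 ml. Tumors were measured by caliper at least twice weekly, with weight = ab²/2. Delay was taken as the days for the tumor to reach 1 g.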

[4] = Antitumor activity against mouse early Lewis lung carcinoma allografted in BDF1 mouse assessed as time delay in tumor growth at 38 mg/kg, ip administered as single dose on 1 or 2 days post-tumor implantation; assay type: functional; conditions: route intraperitoneal; method in brief: as §2
Mus musculus [5] = test: Antitumor activity against mouse advanced Lewis lung carcinoma allografted in BDF1 mouse assessed as disease cure at 55 mg/kg, ip administered as single dose on 7th day post-tumor implantation measured for 80 days post-drug treatment; assay type: functional, organism-based; set-up: dose 55 mg/kg
Method in brief: (§3)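 BDF1 mice (C57Blk/6 × DBA/2) implanted sc by trocar with Lewis lung tumor fragments of about 40 mg, taken only from bacteriologically sterile donor tumors. Mice bearing tumors of about 400 mg (day 6-7) were selected. Each received a single ip dose on day 7, at or below the LD10 in normal mice. Groups were of 10 mice. Tumor weight was taken from calipers as w = ab²/2, measured at least twice weekly. Matched non-tumor mice served as toxicity controls.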

Mus musculus [6] = test: Antitumor activity against mouse advanced Lewis lung carcinoma allografted in BDF1 mouse assessed as complete regression of established tumor at 55 mg/kg, ip administered as single dose on 7th day post-tumor implantation; assay type: functional, organism-based; set-up: dose 55 mg/kg; method in brief: as §3
[7] = Antitumor activity against mouse advanced Lewis lung carcinoma allografted in BDF1 mouse assessed as increase in host life span at 55 mg/kg, ip administered as single dose on 7th day post-tumor implantation; assay type: functional; conditions: route intraperitoneal
Method in brief: (§4)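 BDF1 mice (C57Blk/6 × DBA/2) implanted sc by trocar with about 40 mg Lewis lung tumor fragments from bacteriologically sterile donors. Advanced-disease groups held tumors of about 400 mg by day 6-7, sized by caliper (w = ab²/2). Single ip injection on day 7, in water or saline vehicle, at or below the LD10 in normal mice. Tumors measured at least twice weekly.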

[8] = Antitumor activity against mouse early Lewis lung carcinoma allografted in ip dosed BDF1 mouse assessed as disease cure administered as single dose on 1 or 2 days post-tumor implantation measured for 80 days post-drug treatment; assay type: functional
Method in brief: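 BDF1 mice implanted sc by trocar with ~40 mg Lewis lung fragments from sterile donor tumors. A single ip dose was given on day 1 or 2 after implant, in water or saline vehicle. Cures were scored in animals observed for at least 80 days after treatment. Drug-toxicity controls were matched non-tumor-bearing mice monitored for body weight and deaths.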

[9] = Ratio of ED50 for antitumor activity against mouse L1210 cells allografted in ip dosed mouse to LD10 for mouse
Mus musculus [10] = test: Antitumor activity against mouse advanced Lewis lung carcinoma allografted in ip dosed BDF1 mouse assessed as complete regression of established tumor administered as single dose on day 6 or 7 post-tumor implantation; assay type: functional, organism-based; method in brief: as §3
Mus musculus [11] = test: Antitumor activity against mouse advanced Lewis lung carcinoma allografted in ip dosed BDF1 mouse assessed as disease cure administered as single dose on day 6 or 7 post-tumor implantation; assay type: functional, organism-based; method in brief: as §3
[12] = Antitumor activity against mouse advanced Lewis lung carcinoma allografted in ip dosed BDF1 mouse assessed as increase in host lifespan administered as single dose on day 6 or 7 post-tumor implantation; assay type: functional
Method in brief: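 Advanced Lewis lung model: about 40 mg fragments implanted sc by trocar into BDF1 mice, and mice with tumors of about 400 mg (day 6-7) selected. Tumor weight from calipers, w = ab²/2. Agent given as one ip dose in distilled water or physiological saline. Nontumor-bearing mice received matching doses as toxicity controls.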

[13] = Antitumor activity against mouse early Lewis lung carcinoma allografted in BDF1 mouse assessed as increase in host life span at 36 mg/kg, ip administered as single dose on 1 or 2 days post-tumor implantation; assay type: functional; conditions: route intraperitoneal; method in brief: as §1
[14] = Antitumor activity against mouse early Lewis lung carcinoma allografted in BDF1 mouse assessed as increase in host life span at 24 mg/kg, ip administered as single dose on 1 or 2 days post-tumor implantation; assay type: functional; conditions: route intraperitoneal; method in brief: as §1
[15] = Antitumor activity against mouse early Lewis lung carcinoma allografted in BDF1 mouse assessed as time delay in tumor growth at 36 mg/kg, ip administered as single dose on 1 or 2 days post-tumor implantation; assay type: functional; conditions: route intraperitoneal; method in brief: as §2
[16] = Antitumor activity against mouse early Lewis lung carcinoma allografted in BDF1 mouse assessed as time delay in tumor growth at 24 mg/kg, ip administered as single dose on 1 or 2 days post-tumor implantation; assay type: functional; conditions: route intraperitoneal; method in brief: as §2
[17] = Antitumor activity against mouse advanced Lewis lung carcinoma allografted in BDF1 mouse assessed as increase in host life span at 36 mg/kg, ip administered as single dose on 7th day post-tumor implantation; assay type: functional; conditions: route intraperitoneal; method in brief: as §4
[18] = Antitumor activity against mouse early Lewis lung carcinoma allografted in BDF1 mouse assessed as increase in host life span at 315 mg/kg, ip administered as single dose on 1 or 2 days post-tumor implantation; assay type: functional; conditions: route intraperitoneal; method in brief: as §1
[19] = Antitumor activity against mouse early Lewis lung carcinoma allografted in BDF1 mouse assessed as increase in host life span at 210 mg/kg, ip administered as single dose on 1 or 2 days post-tumor implantation; assay type: functional; conditions: route intraperitoneal; method in brief: as §1
[20] = Antitumor activity against mouse early Lewis lung carcinoma allografted in BDF1 mouse assessed as time delay in tumor growth at 315 mg/kg, ip administered as single dose on 1 or 2 days post-tumor implantation; assay type: functional; conditions: route intraperitoneal; method in brief: as §2
[21] = Antitumor activity against mouse early Lewis lung carcinoma allografted in BDF1 mouse assessed as time delay in tumor growth at 210 mg/kg, ip administered as single dose on 1 or 2 days post-tumor implantation; assay type: functional; conditions: route intraperitoneal; method in brief: as §2
Mus musculus [22] = test: Antitumor activity against mouse advanced Lewis lung carcinoma allografted in BDF1 mouse assessed as disease cure at 316 mg/kg, ip administered as single dose on 7th day post-tumor implantation measured for 80 days post-drug treatment; assay type: functional, organism-based; set-up: dose 316 mg/kg; method in brief: as §3
[23] = Antitumor activity against mouse advanced Lewis lung carcinoma allografted in BDF1 mouse assessed as increase in host life span at 316 mg/kg, ip administered as single dose on 7th day post-tumor implantation; assay type: functional; conditions: route intraperitoneal; method in brief: as §4
[24] = Antitumor activity against mouse early Lewis lung carcinoma allografted in BDF1 mouse assessed as increase in host life span at 152 mg/kg, ip administered as single dose on 1 or 2 days post-tumor implantation; assay type: functional; conditions: route intraperitoneal; method in brief: as §1
[25] = Antitumor activity against mouse early Lewis lung carcinoma allografted in BDF1 mouse assessed as increase in host life span at 67 mg/kg, ip administered as single dose on 1 or 2 days post-tumor implantation; assay type: functional; conditions: route intraperitoneal; method in brief: as §1
[26] = Antitumor activity against mouse early Lewis lung carcinoma allografted in BDF1 mouse assessed as time delay in tumor growth at 152 mg/kg, ip administered as single dose on 1 or 2 days post-tumor implantation; assay type: functional; conditions: route intraperitoneal; method in brief: as §2
[27] = Antitumor activity against mouse early Lewis lung carcinoma allografted in BDF1 mouse assessed as time delay in tumor growth at 67 mg/kg, ip administered as single dose on 1 or 2 days post-tumor implantation; assay type: functional; conditions: route intraperitoneal; method in brief: as §2
[28] = Antitumor activity against mouse advanced Lewis lung carcinoma allografted in BDF1 mouse assessed as increase in host life span at 171 mg/kg, ip administered as single dose on 7th day post-tumor implantation; assay type: functional; conditions: route intraperitoneal; method in brief: as §4
[29] = Antitumor activity against mouse early Lewis lung carcinoma allografted in BDF1 mouse assessed as increase in host life span at 60 mg/kg, ip administered as single dose on 1 or 2 days post-tumor implantation; assay type: functional; conditions: route intraperitoneal; method in brief: as §1
[30] = Antitumor activity against mouse early Lewis lung carcinoma allografted in BDF1 mouse assessed as increase in host life span at 40 mg/kg, ip administered as single dose on 1 or 2 days post-tumor implantation; assay type: functional; conditions: route intraperitoneal; method in brief: as §1
Mus musculus [31] = test: Antitumor activity against mouse advanced Lewis lung carcinoma allografted in BDF1 mouse assessed as complete regression of established tumor at 60 mg/kg, ip administered as single dose on 7th day post-tumor implantation; assay type: functional, organism-based; set-up: dose 60 mg/kg; method in brief: as §3
Mus musculus [32] = test: Antitumor activity against mouse advanced Lewis lung carcinoma allografted in BDF1 mouse assessed as complete regression of established tumor at 40 mg/kg, ip administered as single dose on 7th day post-tumor implantation; assay type: functional, organism-based; set-up: dose 40 mg/kg; method in brief: as §3
Mus musculus [33] = test: Antitumor activity against mouse advanced Lewis lung carcinoma allografted in BDF1 mouse assessed as disease cure at 40 mg/kg, ip administered as single dose on 7th day post-tumor implantation measured for 80 days post-drug treatment; assay type: functional, organism-based; set-up: dose 40 mg/kg; method in brief: as §4
Mus musculus [34] = test: Antitumor activity against mouse advanced Lewis lung carcinoma allografted in BDF1 mouse assessed as disease cure at 60 mg/kg, ip administered as single dose on 7th day post-tumor implantation measured for 80 days post-drug treatment; assay type: functional, organism-based; set-up: dose 60 mg/kg; method in brief: as §3
[35] = Antitumor activity against mouse advanced Lewis lung carcinoma allografted in BDF1 mouse assessed as increase in host life span at 60 mg/kg, ip administered as single dose on 7th day post-tumor implantation; assay type: functional; conditions: route intraperitoneal; method in brief: as §4
[36] = Antitumor activity against mouse early Lewis lung carcinoma allografted in BDF1 mouse assessed as time delay in tumor growth at 60 mg/kg, ip administered as single dose on 1 or 2 days post-tumor implantation; assay type: functional; conditions: route intraperitoneal; method in brief: as §2
[37] = Antitumor activity against mouse early Lewis lung carcinoma allografted in BDF1 mouse assessed as time delay in tumor growth at 40 mg/kg, ip administered as single dose on 1 or 2 days post-tumor implantation; assay type: functional; conditions: route intraperitoneal; method in brief: as §2
[38] = Antitumor activity against mouse advanced Lewis lung carcinoma allografted in BDF1 mouse assessed as increase in host life span at 40 mg/kg, ip administered as single dose on 7th day post-tumor implantation; assay type: functional; conditions: route intraperitoneal; method in brief: as §4

## O=NN(CCCl)C(=O)N[C@H]1CCCC[C@@H]1Cl (relative stereo)
[1]
  ILS at 57 mg/kg: 38%
[2]
  ILS at 38 mg/kg: 43%
[3]
  Time: 2.5 days
[4]
  Time: 3.3 days
Mus musculus [5]
  Activity: inactive
Mus musculus [6]
  inhibition: inactive
[7]
  ILS at 55 mg/kg: 18%
[8]
  Activity: 10%
[9]
  Ratio: 0.6
Mus musculus [10]
  inhibition: inactive
Mus musculus [11]
  Activity: inactive
[12]
  ILS: >25%

## C[C@H]1CC[C@H](NC(=O)N(CCCl)N=O)CC1
[13]
  ILS at 36 mg/kg: 44%
[14]
  ILS at 24 mg/kg: 37%
[15]
  Time: 14 days
[16]
  Time: 6.5 days
[17]
  ILS at 36 mg/kg: 46%
[8]
  Activity: >50%
[9]
  Ratio: 0.4
Mus musculus [11]
  Activity: Active

## CC(C)(C)[C@H]1CC[C@H](NC(=O)N(CCCl)N=O)CC1
[18]
  ILS at 315 mg/kg: 19%
[19]
  ILS at 210 mg/kg: 24%
[20]
  Time: 22 days
[21]
  Time: 4.1 days
Mus musculus [22]
  Activity: inactive
[23]
  ILS at 316 mg/kg: 41%
[8]
  Activity: 10%
[9]
  Ratio: 0.6
Mus musculus [10]
  inhibition: Active
Mus musculus [11]
  Activity: inactive

## O=NN(CCCl)C(=O)N[C@H]1CC[C@H](NC(=O)N(CCCl)N=O)CC1
[24]
  ILS at 152 mg/kg: 41%
[25]
  ILS at 67 mg/kg: 34%
[26]
  Time: 4 days
[27]
  Time: 2 days
[28]
  ILS at 171 mg/kg: 146%
[8]
  Activity: 10%
[9]
  Ratio: 0.3
Mus musculus [11]
  Activity: Active

## O=NN(CCCl)C(=O)N[C@H]1CC[C@H](CCl)CC1
[29]
  ILS at 60 mg/kg: 87%
[30]
  ILS at 40 mg/kg: 74%
Mus musculus [31]
  inhibition: inactive
Mus musculus [32]
  inhibition: inactive
Mus musculus [33]
  Activity: inactive
Mus musculus [34]
  Activity: inactive
[35]
  ILS at 60 mg/kg: 109%
[36]
  Time: 4.3 days
[37]
  Time: 5.2 days
[38]
  ILS at 40 mg/kg: 51%
[8]
  Activity: 10%
[9]
  Ratio: 0.6
Mus musculus [10]
  inhibition: inactive
Mus musculus [11]
  Activity: inactive
[12]
  ILS: >25%
